The values that follow come from ChEMBL document CHEMBL4364274, “Synthesis and biological activity of glycyrrhetinic acid derivatives as antitumor agents” (Eur J Med Chem, 2019).

Experiment [1] concerns A549. The experiment in a line: Antiproliferative activity against human A549 cells incubated for 72 hrs by MTT assay. Format: functional, cell-based. The note with it: A549, 72 h. Summed up:
(§1)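 Cells in exponential growth were plated at 3×10^3 cells/well and grown 24 h at 37 °C in 5% CO2. They were then exposed to a range of drug concentrations for 72 h. MTT (5 mg/mL solution) was added for 4 h, the medium was discarded, and formazan was dissolved in DMSO before reading A490. Drug-free wells served as blanks. % inhibition was calculated as 1 − (sample−blank)/(control−blank), and IC50 was taken as the concentration giving 50% inhibition.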

Experiment [2] has as its system MCF7. Description: Antiproliferative activity against human MCF7 cells incubated for 72 hrs by MTT assay. The note with it: MCF7, 72 h. The class given is functional, cell-based. Summed up: as §1
The test system of experiment [3] is HepG2. Description: Antiproliferative activity against human HepG2 cells incubated for 72 hrs by MTT assay. Format: functional, cell-based. The note with it: HepG2, 72 h. An outline of the steps:
as §1
A general note: Tetrazolium assays rely on reduction of a dye to a coloured formazan, in cell work by metabolically active cells.

The test system of experiment [4] is HeLa. The experiment in a line: Antiproliferative activity against human HeLa cells incubated for 72 hrs by MTT assay. Format: functional, cell-based. Summed up:
as §1

For experiment [5], the system named is MDCK. The experiment in a line: Cytotoxicity against MDCK cells incubated for 72 hrs by MTT assay. The class given is cell-based. The note with it: Canis lupus familiaris. An outline of the steps:
as §1

The subject of experiment [6] is A549. The experiment in a line: Induction of morphological changes in human A549 cells assessed as appearance of apoptotic body formation at 1 to 5 uM incubated for 72 hrs by DAPI staining by inverted phase-contrast microscopic method. Format: functional, cell-based. An outline of the steps:
(§2)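 Exponentially growing A549 cells were plated at 2.4×10^4 cells/well, grown 24 h at 37 °C in 5% CO2, then exposed to 1, 3 or 5 μM for 72 h beside untreated controls. Cells were washed twice in PBS, fixed in 4% paraformaldehyde for 10 min, and stained with DAPI (10 µg/mL) for 1 min in the dark. Nuclei were examined by inverted microscope at 200×.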

Experiment [7] relates to A549. Description: Induction of morphological changes in human A549 cells assessed as condensation of chromatin at 1 to 5 uM incubated for 72 hrs by DAPI staining by inverted phase-contrast microscopic method. The class given is functional, cell-based. An outline of the steps:
as §2

The test system of experiment [8] is A549. The experiment in a line: Induction of morphological changes in human A549 cells assessed as formation of nuclear fragmentation at 1 to 5 uM incubated for 72 hrs by DAPI staining by inverted phase-contrast microscopic method. Format: functional, cell-based. Summed up: as §2
For experiment [9], the system named is A549. Description: Induction of apoptosis in human A549 cells assessed as live cell at 1 uM incubated for 72 hrs by annexin V-FITC and PI staining based flow cytometric analysis (reference value: 90%). Format: functional.
For experiment [10], the system named is A549. The experiment in a line: Induction of apoptosis in human A549 cells assessed as early apoptotic cells at 1 uM incubated for 72 hrs by annexin V-FITC and PI staining based flow cytometric analysis (reference value: 3.0%). The class given is functional.
In experiment [11] the test system is A549. Description: Induction of apoptosis in human A549 cells assessed as late apoptotic cells at 1 uM incubated for 72 hrs by annexin V-FITC and PI staining based flow cytometric analysis (reference value: 6.5%). The class given is functional. (In general: A flow cytometer gives signals particle by particle.)
Experiment [12] concerns A549. Description: Induction of apoptosis in human A549 cells assessed as necrotic cells at 1 uM incubated for 72 hrs by annexin V-FITC and PI staining based flow cytometric analysis (reference value: 0.5%). The class given is functional.
Experiment [13] deals with A549. Description: Induction of apoptosis in human A549 cells assessed as live cell at 3 uM incubated for 72 hrs by annexin V-FITC and PI staining based flow cytometric analysis (reference value: 90%). Format: functional.
Experiment [14] relates to A549. The experiment in a line: Induction of apoptosis in human A549 cells assessed as early apoptotic cells at 3 uM incubated for 72 hrs by annexin V-FITC and PI staining based flow cytometric analysis (reference value: 3.0%). Format: functional.
Experiment [15] relates to A549. The experiment in a line: Induction of apoptosis in human A549 cells assessed as late apoptotic cells at 3 uM incubated for 72 hrs by annexin V-FITC and PI staining based flow cytometric analysis (reference value: 6.5%). The class given is functional.
Experiment [16] relates to A549. The experiment in a line: Induction of apoptosis in human A549 cells assessed as necrotic cells at 3 uM incubated for 72 hrs by annexin V-FITC and PI staining based flow cytometric analysis (reference value: 0.5%). The class given is functional.
The subject of experiment [17] is A549. The experiment in a line: Induction of apoptosis in human A549 cells assessed as live cell at 5 uM incubated for 72 hrs by annexin V-FITC and PI staining based flow cytometric analysis (reference value: 90%). Format: functional.
The test system of experiment [18] is A549. The experiment in a line: Induction of apoptosis in human A549 cells assessed as early apoptotic cells at 5 uM incubated for 72 hrs by annexin V-FITC and PI staining based flow cytometric analysis (reference value: 3.0%). Format: functional.
Experiment [19] concerns A549. Description: Induction of apoptosis in human A549 cells assessed as late apoptotic cells at 5 uM incubated for 72 hrs by annexin V-FITC and PI staining based flow cytometric analysis (reference value: 6.5%). The class given is functional.
The test system of experiment [20] is A549. The experiment in a line: Induction of apoptosis in human A549 cells assessed as necrotic cells at 5 uM incubated for 72 hrs by annexin V-FITC and PI staining based flow cytometric analysis (reference value: 0.5%). The class given is functional.
Experiment [21] relates to A549. Description: Induction of cell cycle arrest in human A549 cells assessed as accumulation at G1 phase at 1 uM incubated for 72 hrs by PI staining based flow cytometric analysis (reference value: 49.94%). The class given is functional.
The subject of experiment [22] is A549. Description: Induction of cell cycle arrest in human A549 cells assessed as accumulation at S phase at 1 uM incubated for 72 hrs by PI staining based flow cytometric analysis (reference value: 31.41%). The class given is functional.
Experiment [23] concerns A549. Description: Induction of cell cycle arrest in human A549 cells assessed as accumulation at G2 phase at 1 uM incubated for 72 hrs by PI staining based flow cytometric analysis (reference value: 18.65%). The class given is functional.
The subject of experiment [24] is A549. Description: Induction of cell cycle arrest in human A549 cells assessed as accumulation at G1 phase at 3 uM incubated for 72 hrs by PI staining based flow cytometric analysis (reference value: 49.94%). Format: functional.
The subject of experiment [25] is A549. Description: Induction of cell cycle arrest in human A549 cells assessed as accumulation at S phase at 3 uM incubated for 72 hrs by PI staining based flow cytometric analysis (reference value: 31.41%). The class given is functional.
In experiment [26] the test system is A549. The experiment in a line: Induction of cell cycle arrest in human A549 cells assessed as accumulation at G2 phase at 3 uM incubated for 72 hrs by PI staining based flow cytometric analysis (reference value: 18.65%). The class given is functional.
Experiment [27] deals with A549. Description: Induction of cell cycle arrest in human A549 cells assessed as accumulation at G1 phase at 5 uM incubated for 72 hrs by PI staining based flow cytometric analysis (reference value: 49.94%). Format: functional.
The subject of experiment [28] is A549. Description: Induction of cell cycle arrest in human A549 cells assessed as accumulation at S phase at 5 uM incubated for 72 hrs by PI staining based flow cytometric analysis (reference value: 31.41%). The class given is functional.
Experiment [29] relates to A549. Description: Induction of cell cycle arrest in human A549 cells assessed as accumulation at G2 phase at 5 uM incubated for 72 hrs by PI staining based flow cytometric analysis (reference value: 18.65%). The class given is functional.
The subject of experiment [30] is A549. Description: Ratio of IC50 for GA to IC50 for test compound for human A549 cells. The class given is functional.
The subject of experiment [31] is HepG2. Description: Ratio of IC50 for GA to IC50 for test compound for human HepG2 cells. Format: functional.

The IC50 is the concentration that inhibits the measured activity by half. High values mean weaker potency in that assay, low ones greater potency in that assay.

Structures are written as SMILES. The source made the active and inactive calls. The rule behind the calls is not given here.

In the case of `C[C@H](N)C(=O)N[C@H]1CC[C@]2(C)[C@H]3C(=O)C=C4[C@@H]5C[C@@](C)(C(=O)OCc6ccccc6)CC[C@]5(C)CC[C@@]4(C)[C@]3(C)CC[C@H]2C1(C)C`, the IC50 amounted to 2110 nM in experiment [1]; 2140 nM in [2]; 2440 nM in [3]; 2390 nM in experiment [4]; 4640 nM in experiment [5]. The result in experiment [6], in experiment [7] and in experiment [8] was Active. Moreover, the Activity in experiment [9] was determined as 85%; in experiment [10], 5.9%; in [11] it was 8.6%; in experiment [12], 0.4%; in [13] it was 65.7%; in experiment [14], 26.5%. The Activity in [15] worked out at 7.5%; in experiment [16] it was 0.3%; in [17], 54%; in experiment [18], 44.8%; in [19], 1.1%; in experiment [20], 0%. Also, the Activity in [21] was found to be 53.09%; in experiment [22], 31.05%; in experiment [23], 15.86%; in experiment [24], 56.45%; in experiment [25] it was 33.59%; in experiment [26], 9.96%. The Activity in [27] was 46.79%; in experiment [28], 53.21%; in [29] it was 0%. Besides, the “Ratio IC50” value in experiment [30] was 18.
Regarding `CC1(C)[C@@H](NC(=O)[C@@H]2CCCN2)CC[C@]2(C)[C@H]3C(=O)C=C4[C@@H]5C[C@@](C)(C(=O)OCc6ccccc6)CC[C@]5(C)CC[C@@]4(C)[C@]3(C)CC[C@@H]12`, the IC50 in [1] turned out to be 3260 nM; in experiment [2] it was 7620 nM; in [3], 2140 nM; in [4], 2210 nM; in [5] it was 2530 nM. For the same molecule, the “Ratio IC50” value in experiment [31] is reported as 16.
